In brackets after ≈: the same amount, converted by molar mass. Bounds are passed on as bounds.

What is called IC50 is the concentration at which inhibition is half-maximal. By solubility is commonly meant how much of the substance goes into solution per volume. The low end stands for a poorly soluble substance, the high end for a readily soluble substance. As a reminder, the half-life is how long it takes for the measured level to halve. The low end stands for rapid decline, the high end for slow decline.

A short description of data set [1]: Antiproliferative activity against human KB/VCR cells after 72 hrs by sulforhodamine B assay. The format is functional, cell-based. In a few lines: (§1)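 Cells grown in ATCC-specified medium with 10% heat-inactivated FBS, penicillin/streptomycin and 10 mM Hepes, at 37 °C under 5% CO2. Seeded, cultured overnight, then exposed to gradient concentrations for 72 h. Growth read by SRB staining; inhibition % = [1−(A450 treated/A450 control)]×100. IC50 obtained by the Logit method from independent experiments.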
(The SRB assay estimates cell density from bound dye.)

The test system of data set [2] is KB. The experiment in a line: Antiproliferative activity against human KB cells after 72 hrs by sulforhodamine B assay. The format is functional, cell-based. In short, it runs like this:
as §1

Data set [3] is described as follows: Aqueous solubility of the compound in pH 7.5 Tris buffer after 24 hrs by HPLC method. The format is physicochemical.
Data set [4] relates to Liver. The experiment in a line: Intrinsic clearance in human liver microsomes assessed as per mg protein up to 60 mins by LC-MS/MS analysis. The format is ADME, microsome. The note with it: 1 h. In a few lines: (§2)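 Compound at 0.1 μM final (0.01% DMSO, 0.005% BSA) incubated at 37 °C with human, rat or mouse liver microsomes (0.33 mg/mL protein) in 0.1 M Tris/HCl pH 7.4, with 5 mM MgCl2 and 1 mM NADPH. Samples taken at 0, 7, 17, 30 and 60 min, quenched by methanol precipitation, centrifuged, and parent measured by LC-MS/MS. T1/2 and Clint derived.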
(In general: Microsomes from liver hold many membrane-bound enzymes, among them those of drug oxidation.)

The nature of data set [5]: Half life in rat liver microsomes at 0.1 uM up to 60 mins by LC-MS/MS analysis. It counts as ADME, microsome. In short, it runs like this: as §2
A short description of data set [6]: Half life in mouse liver microsomes at 0.1 uM up to 60 mins by LC-MS/MS analysis. The format is ADME, microsome. The note with it: liver microsomes. In short, it runs like this:
as §2

Data set [7] can be described thus: Half life in human liver microsomes at 0.1 uM up to 60 mins by LC-MS/MS analysis. The format is ADME, microsome. In short, it runs like this: as §2
Data set [8] has as its system Liver. The experiment in a line: Intrinsic clearance in rat liver microsomes assessed per mg protein up to 60 mins by LC-MS/MS analysis. It counts as ADME, microsome. The note with it: 1 h. In short, it runs like this: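 Liver microsomes (0.33 mg/mL protein) in 0.1 M Tris/HCl pH 7.4 with 5 mM MgCl2, 1 mM NADPH, compound at 0.1 μM final (0.01% DMSO, 0.005% BSA), 37 °C; samples at 0, 7, 17, 30, 60 min quenched in methanol, centrifuged, LC-MS/MS; T1/2 and Clint per g protein derived.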

Data set [9] has as its system Liver. The experiment in a line: Intrinsic clearance in mouse liver microsomes assessed per mg protein up to 60 mins by LC-MS/MS analysis. The format is ADME, microsome. The note with it: 1 h. In a few lines:
as §2

With `Cc1cc2c(o1)-c1c(c3ccccc3c(=O)n1CCCn1ccnc1)C(=O)C2=O`, the IC50 in [1] came to 10100 nM; in data set [2] it was 17200 nM.

Turning to `Cc1cc2c(o1)-c1c(c3ccccc3c(=O)n1CCCCCN(C)C)C(=O)C2=O`, the 50% inhibitory concentration (IC50) in [1] came to 5170 nM; in [2] it was 13800 nM.

Turning to `Cc1cc2c(o1)-c1nc(OCCOCCN(C)C)c3ccccc3c1C(=O)C2=O`, the concentration for half-maximal inhibition (IC50) was determined as 1650 nM in data set [1] and 3780 nM in data set [2].

For `Cc1cccc2c3c(ccc12)-c1occ(CN2CCN(C)CC2)c1C(=O)C3=O`, the values for the half-maximal inhibitory concentration (IC50) in data set [1] and in data set [2] were 13100 nM and 5220 nM, respectively.

`Cc1cccc2c3c(ccc12)-c1occ(CN2CCOCC2)c1C(=O)C3=O`: the half-inhibitory concentration (IC50) in [1] and in data set [2] was above 20000 nM throughout.

With `Cc1cccc2c3c(ccc12)-c1occ(CN2CCC(CO)C2)c1C(=O)C3=O` (centres undefined), the concentration for half-maximal inhibition (IC50) in data set [1] was 910 nM; in data set [2] it was 1270 nM.

For `Cc1cccc2c3c(ccc12)-c1occ(CN2CC[C@H](N(C)C)C2)c1C(=O)C3=O`, the results for the IC50 in data set [1] and in data set [2] were 1700 nM and 2610 nM, respectively.

As for `CON(C)Cc1coc2c1C(=O)C(=O)c1c-2ccc2c(C)cccc12`, the IC50 in [1] was determined as 5710 nM; in [2] it was 8120 nM.

As for `Cc1cccc2c3c(ccc12)-c1occ(CN(CCCl)CCCl)c1C(=O)C3=O`, the values for the IC50 in data set [1] and in data set [2] were 10900 nM and 9430 nM, respectively.

As to `Cc1cc2c(o1)-c1c(c3ccccc3c(=O)n1CCCN1CCOCC1)C(=O)C2=O`, the 50% inhibitory concentration (IC50) in data set [1] worked out at 1560 nM; in data set [2] it was 2300 nM.

In the case of `Cc1cc2c(o1)-c1c(c3ccccc3c(=O)n1CCCCN(C)C)C(=O)C2=O`, the values for the IC50 in [1] and in data set [2] were 2470 nM and 4050 nM, respectively.

Consider `CCN(CC)CCCn1c2c(c3ccccc3c1=O)C(=O)C(=O)c1cc(C)oc1-2.Cl`, for which the solubility at 24 h in data set [3] was above 80000 µg/mL.

Turning to `COc1ccc(OC)c(NC2C3=C(OC2(C)C)c2ccc4c(C)cccc4c2C(=O)C3=O)c1` (centres undefined), the IC50 in [1] and in data set [2] was above 20000 nM each time.

Turning to `Cc1cccc2c3c(ccc12)C1=C(CC(C)(C)O1)C(=O)C3=O`, the 50% inhibitory concentration (IC50) in data set [1] is 2370 nM; in data set [2], 2620 nM.

Consider `Cc1cccc2c3c(ccc12)-c1occ(CN2CCCC2)c1C(=O)C3=O`, for which the values for the IC50 in [1] and in data set [2] were 1790 nM and 1590 nM, respectively.

As for `Cc1cccc2c3c(ccc12)-c1occ(CN2CCO[C@H](CO)C2)c1C(=O)C3=O`, the IC50 in data set [1] was determined as 2410 nM; in data set [2], 4970 nM.

As to `Cc1cccc2c3c(ccc12)-c1occ(CN2CCC(O)CC2)c1C(=O)C3=O`, the IC50 amounted to 1110 nM in data set [1] and 1540 nM in data set [2].

As to `Cc1cccc2c3c(ccc12)C1=C(C(=O)C3=O)C(Nc2ccc(F)c([N+](=O)[O-])c2)C(C)(C)O1` (centres undefined), the IC50 in data set [1] and in data set [2] was above 20000 nM each time.

On to `Cc1cc2c(o1)-c1c(c3ccccc3c(=O)n1CCCN1CCCCC1)C(=O)C2=O`, for which the IC50 in [1] worked out at 1530 nM; in data set [2] it was 1120 nM.

Consider `Cc1cccc2c3c(ccc12)C1=C(C(=O)C3=O)C(O)C(C)(C)O1` (centres undefined), for which, in data set [3], the solubility at 24 h came out at 90 µg/mL (≈ 292 µM). For the same compound, the half-maximal inhibitory concentration (IC50) in data set [1] was 1240 nM; in data set [2], 1630 nM. Further, the intrinsic clearance was found to be 36.8 mL/min/g in data set [4], 104 mL/min/g in [8] and 83.1 mL/min/g in data set [9]. Besides, the half-life at 0.1 µM stood at 20.2 min in [5], 25.3 min in data set [6] and 57.1 min in data set [7].

`Cc1cccc2c3c(ccc12)-c1occ(CN2CCC(=O)CC2)c1C(=O)C3=O`: the concentration for half-maximal inhibition (IC50) in data set [1] amounted to 4740 nM; in data set [2] it was 9710 nM.

`Cc1cc2c(o1)-c1nc(OCCCCCN(C)C)c3ccccc3c1C(=O)C2=O`: the IC50 worked out at 1990 nM in [1] and 15300 nM in data set [2].

For the compound `Cc1cc2c(o1)-c1c(c3ccccc3c(=O)n1CCCN1CCCC1)C(=O)C2=O`, the 50% inhibitory concentration (IC50) in data set [1] is 2640 nM; in data set [2] it was 3400 nM.

`COC1C2=C(OC1(C)C)c1ccc3c(C)cccc3c1C(=O)C2=O` (centres undefined): the IC50 amounted to 2020 nM in [1] and 2190 nM in data set [2].

Regarding `Cc1cc2c(o1)-c1c(c3ccccc3c(=O)n1CCCN1CCN(C)CC1)C(=O)C2=O`, the values for the half-maximal inhibitory concentration (IC50) in [1] and in [2] were 3520 nM and 10400 nM, respectively.

In the case of `Cc1cccc2c3c(ccc12)-c1occ(CO)c1C(=O)C3=O`, the IC50 was 2950 nM in data set [1] and 3220 nM in data set [2].

For `Cc1cccc2c3c(ccc12)-c1occ(CN2CCC(N(C)C)CC2)c1C(=O)C3=O`, the figures for the IC50 in [1] and in data set [2] were 3820 nM and 3800 nM, respectively.

In data set [3], `Cc1cccc2c3c(ccc12)-c1occ(CN(C)C)c1C(=O)C3=O.Cl` came in with a solubility at 24 h of 8030 µg/mL.

Turning to `Cc1cc2c(o1)-c1c(c3ccccc3c(=O)n1CCO)C(=O)C2=O`, the IC50 in [1] and in [2] was above 20000 nM each time.

`CC[C@]1(O)C[C@H]2CN(CCc3c([nH]c4ccccc34)[C@@](C(=O)OC)(c3cc4c(cc3OC)N(C=O)[C@H]3[C@@](O)(C(=O)OC)[C@H](OC(C)=O)[C@]5(CC)C=CCN6CC[C@]43[C@@H]65)C2)C1` [VINCRISTINE]: the IC50 in data set [1] worked out at 358 nM; in data set [2], 0.72 nM.

In the case of `Cc1cccc2c3c(ccc12)-c1occ(CN2CCN(CCO)CC2)c1C(=O)C3=O`, the 50% inhibitory concentration (IC50) is 4410 nM in data set [1] and 2680 nM in [2].

Consider `Cc1cc2c(o1)-c1c(c3ccccc3c(=O)n1CCCN1CCC(N3CCOCC3)CC1)C(=O)C2=O`, for which the figures for the half-inhibitory concentration (IC50) in data set [1] and in [2] were 1720 nM and 340 nM, respectively.

Take `Cc1cccc2c3c(ccc12)-c1occ(CN(C)CCO)c1C(=O)C3=O`: the half-inhibitory concentration (IC50) in [1] was 1020 nM; in [2], 1500 nM.

On to `Cc1cc2c(o1)-c1c(c3ccccc3c(=O)n1CCCN(C)C)C(=O)C2=O`, for which the IC50 in [1] was 920 nM; in data set [2] it was 710 nM.

Turning to `Cc1cc2c(o1)-c1c(c3ccccc3c(=O)n1CCCN1CCC(CCO)CC1)C(=O)C2=O`, the IC50 in data set [1] worked out at 1490 nM; in data set [2], 870 nM.

For `Cc1cccc2c3c(ccc12)-c1occ(CN(C)C)c1C(=O)C3=O`, the IC50 in [1] worked out at 510 nM; in data set [2] it was 1110 nM. Further, the intrinsic clearance in data set [4] stood at 4.19 mL/min/g; in [8] it was 92.7 mL/min/g; in data set [9] it was 51.6 mL/min/g. Besides, the half-life at 0.1 µM in data set [5] was found to be 22.7 min; in data set [6] it was 40.7 min; in [7], 501 min.

Consider `Cc1cc2c(o1)-c1nc(OCCCCN(C)C)c3ccccc3c1C(=O)C2=O`, for which the half-inhibitory concentration (IC50) in data set [1] and in data set [2] was above 20000 nM each time.

In the case of `Cc1cccc2c3c(ccc12)-c1occ(CN(CCO)CCO)c1C(=O)C3=O`, the IC50 in data set [1] was 1430 nM; in data set [2], 1640 nM.

As to `Cc1cc2c(o1)-c1nc(OCCO)c3ccccc3c1C(=O)C2=O`, the IC50 in [1] and in data set [2] was above 20000 nM in each case.

The record behind these values is ChEMBL document CHEMBL4033782, “Structural Modification of Natural Product Tanshinone I Leading to Discovery of Novel Nitrogen-Enriched Derivatives with Enhanced Anticancer Profile and Improved Drug-like Properties” (J Med Chem, 2018).
